Molecules are shown by their SMILES. pIC50, pKi: −log10 of the molar value.

The target of experiment [1] is T1, Adenosine receptor A2b (Homo sapiens, UniProt P29275).
T1 sequence (P29275 whole entry): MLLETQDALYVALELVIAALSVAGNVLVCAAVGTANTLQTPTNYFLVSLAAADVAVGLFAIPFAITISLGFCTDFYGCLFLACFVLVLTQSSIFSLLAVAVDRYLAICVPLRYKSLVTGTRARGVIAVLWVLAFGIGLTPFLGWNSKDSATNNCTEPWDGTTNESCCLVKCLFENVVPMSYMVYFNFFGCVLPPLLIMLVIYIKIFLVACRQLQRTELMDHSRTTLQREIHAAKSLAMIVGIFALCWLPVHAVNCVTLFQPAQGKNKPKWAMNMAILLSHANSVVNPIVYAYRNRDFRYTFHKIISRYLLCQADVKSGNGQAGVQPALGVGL
Nature of the experiment: Displacement of [3H]DPCPX binding at human Adenosine A2B receptor expressed in HEK293 cells. In kind it is cell-based. The procedure, abridged:
(§1)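 Membranes from HEK-293 cells with human recombinant A2B receptor. Incubation 60 min at 25 °C in 50 mM Tris HCl, 10 mM MgCl2, 1 mM EDTA, 0.1 mM benzamidine, pH 7.4, with 2 IU/mL adenosine deaminase and 40 nM [3H]DPCPX. At least six to eight test concentrations. Nonspecific binding defined with NECA. n = 3-6.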

For experiment [2], the target named is T2, Adenosine receptor A3 (Homo sapiens, UniProt P0DMS8).
T2 sequence (P0DMS8 whole entry): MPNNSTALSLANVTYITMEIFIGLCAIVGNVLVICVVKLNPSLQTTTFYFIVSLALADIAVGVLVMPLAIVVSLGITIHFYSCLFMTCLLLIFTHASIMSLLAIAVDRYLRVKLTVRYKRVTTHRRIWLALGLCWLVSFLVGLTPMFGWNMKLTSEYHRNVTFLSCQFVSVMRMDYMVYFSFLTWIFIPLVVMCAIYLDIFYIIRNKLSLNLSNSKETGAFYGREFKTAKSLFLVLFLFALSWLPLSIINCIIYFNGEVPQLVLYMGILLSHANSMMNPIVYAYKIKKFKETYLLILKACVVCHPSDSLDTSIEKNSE
As to the kind of experiment: Displacement of [3H]MRE3008-F20 from human Adenosine A3 receptor expressed in HEK cells; range 31-50. In kind it is cell-based, HEK293. On the technique in general: In a radioligand displacement assay an active substance lowers the binding of a labelled ligand.

Experiment [3] addresses T3, Adenosine receptor A2a (Homo sapiens, UniProt P29274). Nature of the experiment: Displacement of [3H]SCH-58261 from human Adenosine A2A receptor expressed in HEK293 cells; range 199-311. Type of experiment: cell-based.
Experiment [4] has as its target Adenosine receptors; A1 & A3 (Homo sapiens) (UniProt P30542+P0DMS8). As to the kind of experiment: Selectivity ratio (hA1/hA3). In kind it is protein assay.
Experiment [5] addresses Adenosine receptors; A2b & A3 (Homo sapiens) (UniProt P29275+P0DMS8). As to the kind of experiment: Selectivity ratio (h2B/hA3). In kind it is protein assay.
Experiment [6] has as its target T4, Adenosine receptor A1 (Homo sapiens, UniProt P30542).
T4 sequence (P30542 whole entry): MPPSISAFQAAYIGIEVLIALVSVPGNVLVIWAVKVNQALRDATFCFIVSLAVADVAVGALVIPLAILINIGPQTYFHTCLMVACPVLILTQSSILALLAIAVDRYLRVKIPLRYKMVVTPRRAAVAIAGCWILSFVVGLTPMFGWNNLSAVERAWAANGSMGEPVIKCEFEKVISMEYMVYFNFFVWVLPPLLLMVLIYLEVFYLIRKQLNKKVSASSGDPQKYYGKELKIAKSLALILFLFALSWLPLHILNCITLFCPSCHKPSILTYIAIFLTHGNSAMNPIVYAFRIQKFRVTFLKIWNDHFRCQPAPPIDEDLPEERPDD
As to the kind of experiment: Displacement of [3H]DPCPX from human Adenosine A1 receptor expressed in CHO cells. In kind it is cell-based. The method, boiled down: (§2)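 Human recombinant A1 receptor in CHO cell membranes, resuspended in 50 mM Tris HCl pH 7.4. Displacement run 120 min at 25 °C with 1 nM [3H]DPCPX, 50 µg protein per assay, and at least six to eight test concentrations. Nonspecific binding defined with CHA. Bound and free separated on glass-fiber filters; filter radioactivity counted. n = 3-6.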

Experiment [7] addresses T4, Adenosine receptor A1. Nature of the experiment: Displacement of [3H]DPCPX from human Adenosine A1 receptor expressed in CHO cells; range 351-526. Type of experiment: cell-based. The method, boiled down:
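Competition binding on membranes of CHO cells stably expressing human A1 receptor, resuspended in 50 mM Tris HCl pH 7.4. Incubation 120 min at 25 °C with 1 nM [3H]DPCPX, 50 µg protein per assay and at least six to eight test concentrations. CHA defined nonspecific binding. Bound ligand separated on glass-fibre filters and counted; n = 3-6.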

The target of experiment [8] is T3, Adenosine receptor A2a. As to the kind of experiment: Displacement of [3H]SCH-58261 from human Adenosine A2A receptor expressed in HEK293 cells; range 162-200. In kind it is cell-based.
Experiment [9] has as its target T2, Adenosine receptor A3. Nature of the experiment: Inhibition of IB-MECA agonist-mediated cAMP production in membranes of CHO cells expressing human Adenosine A3 receptor; range 1.2-4.9. Type of experiment: functional, cell-based. The procedure, abridged:
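Human A3-CHO membranes (in 50 mM Tris HCl, 10 mM MgCl2, 1 mM EDTA, pH 7.4) were preincubated for 10 min at 37 °C with 5 µM GTP, 0.5 mM Ro 20-1724 and 2.0 IU/mL adenosine deaminase. IB-MECA (100 nM) or antagonist was then added with 1 mM ATP and forskolin for 10 min. The reaction was stopped by 2 min boiling. cAMP was measured by [3H]cAMP competitive protein binding using beef adrenal binding protein, 150 min at 4 °C.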
(Changes in cAMP serve as a functional read-out for many G protein-coupled receptors.)

The target of experiment [10] is T1, Adenosine receptor A2b. As to the kind of experiment: Displacement of [3H]DPCPX from human Adenosine A2B receptor expressed in HEK293 cells; range 115-143. In kind it is cell-based. The procedure, abridged: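 Competition binding on membranes of HEK-293 cells carrying recombinant human A2B receptor. Incubation 60 min at 25 °C in 50 mM Tris HCl pH 7.4 with 10 mM MgCl2, 1 mM EDTA, 0.1 mM benzamidine and 2 IU/mL adenosine deaminase. Radioligand 40 nM [3H]DPCPX, at least six to eight test concentrations. NECA defined nonspecific binding. Bound ligand separated on glass-fibre filters and counted; n = 3-6.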

Experiment [11] deals with T2, Adenosine receptor A3. Nature of the experiment: Displacement of [3H]MRE3008-F20 from human Adenosine A3 receptor expressed in HEK cells; range 0.23-0.36. In kind it is cell-based, HEK293.
The target in experiment [12] is T1, Adenosine receptor A2b. Nature of the experiment: Displacement of [3H]DPCPX from human Adenosine A2B receptor expressed in HEK293 cells; range 57-105. In kind it is cell-based. The method, boiled down:
as §1

For experiment [13], the target named is T3, Adenosine receptor A2a. As to the kind of experiment: Displacement of [3H]SCH-58261 from human Adenosine A2A receptor expressed in HEK293 cells; range 332-426. Type of experiment: cell-based.
Experiment [14] has as its target T2, Adenosine receptor A3. As to the kind of experiment: biochemical.
In experiment [15] the target is T4, Adenosine receptor A1. As to the kind of experiment: Displacement of [3H]DPCPX from human Adenosine A1 receptor expressed in CHO cells; range 314-536. In kind it is cell-based.
Experiment [16] concerns the target T3, Adenosine receptor A2a. As to the kind of experiment: Displacement of [3H]SCH-58261 from human Adenosine A2A receptor expressed in HEK293 cells; range 30-54. Type of experiment: cell-based.
Experiment [17] concerns the target T1, Adenosine receptor A2b. Nature of the experiment: Displacement of [3H]DPCPX from human Adenosine A2B receptor expressed in HEK293 cells; range 261-336. Type of experiment: cell-based. The method, boiled down:
as §1

Experiment [18] has as its target T4, Adenosine receptor A1. As to the kind of experiment: Displacement of [3H]DPCPX from human Adenosine A1 receptor expressed in CHO cells; range 389-640. In kind it is cell-based. The method, boiled down:
as §2

The target in experiment [19] is T2, Adenosine receptor A3. Nature of the experiment: Displacement of [3H]MRE3008-F20 from human Adenosine A3 receptor expressed in HEK cells; range 0.29-0.47. In kind it is cell-based, HEK293.
Experiment [20] concerns the target T3, Adenosine receptor A2a. Nature of the experiment: Displacement of [3H]SCH-58261 from human Adenosine A2A receptor expressed in HEK293 cells; range 108-163. Type of experiment: cell-based.
Experiment [21] deals with T4, Adenosine receptor A1. Nature of the experiment: Displacement of [3H]DPCPX from human Adenosine A1 receptor expressed in CHO cells; range 216-412. Type of experiment: cell-based. The procedure, abridged: as §2
In experiment [22] the target is T2, Adenosine receptor A3. As to the kind of experiment: biochemical. This is another data set of the same source.
The target of experiment [23] is T1, Adenosine receptor A2b. Nature of the experiment: Displacement of [3H]DPCPX from human Adenosine A2B receptor expressed in HEK293 cells; range 162-237. In kind it is cell-based. The method, boiled down:
as §1

T3 sequence (P29274 whole entry): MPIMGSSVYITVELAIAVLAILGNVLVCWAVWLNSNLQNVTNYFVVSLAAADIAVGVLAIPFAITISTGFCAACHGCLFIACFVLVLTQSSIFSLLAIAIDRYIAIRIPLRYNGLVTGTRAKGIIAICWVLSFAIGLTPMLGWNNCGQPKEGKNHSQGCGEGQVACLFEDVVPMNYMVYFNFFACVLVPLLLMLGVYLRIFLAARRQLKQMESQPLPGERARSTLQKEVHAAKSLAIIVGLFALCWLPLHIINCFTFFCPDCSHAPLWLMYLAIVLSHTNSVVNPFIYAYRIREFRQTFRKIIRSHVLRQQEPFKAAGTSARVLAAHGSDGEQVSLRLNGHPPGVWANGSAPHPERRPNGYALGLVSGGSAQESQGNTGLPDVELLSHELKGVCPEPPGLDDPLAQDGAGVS

As for `CCn1cc2c(nc(NC(=O)Nc3ccc(S(=O)(=O)O)cc3)n3nc(-c4ccco4)nc23)n1`, the pKi (commonly the Ki on a negative log10 scale, so that one unit is a factor of ten) at Adenosine receptor A2b [1] was less than 5.00; on Adenosine receptor A3 [2], 7.40; at Adenosine receptor A2a [3] it was 6.60; at Adenosine receptor A1 [6] it was less than 5.00. Further, the Ratio in [4] and in [5] was greater than 250 each time.

Regarding `Cn1cc2c(nc(NC(=O)Nc3ccc(Cl)cc3)n3nc(-c4ccco4)nc23)n1`, the pKi on Adenosine receptor A1 [7] was 6.37; on Adenosine receptor A2a [8], 6.74; at Adenosine receptor A2b [10], 6.89; on Adenosine receptor A3 [11], 9.54. Besides, the Ratio in experiment [4] stood at 1480; in [5], 441. In addition, the pIC50 (commonly the negative decadic logarithm of the IC50, by convention in mol/L) on Adenosine receptor A3 [9] is 8.62.

On to `CCCCn1cc2c(nc(NC(=O)Nc3ccc4c(c3)OCO4)n3nc(-c4ccco4)nc23)n1`, for which the pKi at Adenosine receptor A2b [12] was 7.11; at Adenosine receptor A2a [13], 6.42; on Adenosine receptor A3 [14], 9.30; at Adenosine receptor A1 [15] it was 6.39. Further, the figures for the Ratio in [4] and in [5] were 820 and 156, respectively.

As to `CCn1cc2c(nc(NC(=O)Nc3ccc(Br)cc3)n3nc(-c4ccco4)nc23)n1`, the pKi at Adenosine receptor A2a [16] is 7.40; at Adenosine receptor A2b [17] it was 6.53; on Adenosine receptor A1 [18] it was 6.30; on Adenosine receptor A3 [19], 9.43. The Ratio is 1350 in [4] and 800 in [5].

On to `CCn1cc2c(nc(NC(=O)Nc3ccccc3OC)n3nc(-c4ccco4)nc23)n1`, for which the pKi on Adenosine receptor A2a [20] is 6.88; on Adenosine receptor A1 [21] it was 6.52; at Adenosine receptor A3 [22], 9.25; on Adenosine receptor A2b [23], 6.71. Moreover, the Ratio in [4] was 536; in experiment [5] it was 350.

(Values after ChEMBL document CHEMBL1136016, “Synthesis, biological activity, and molecular modeling investigation of new pyrazolo[4,3-e]-1,2,4-triazolo[1,5-c]pyrimidine derivatives as human A(3) adenosine receptor antagonists” (J Med Chem, 2002).)
